Data on one compound can be found in ChEMBL document CHEMBL5055621, “Synthesis and Characterization of the Novel Rodent-Active and CNS-Penetrant P2X7 Receptor Antagonist Lu AF27139” (J Med Chem, 2021).

As a reminder, the inhibition is the percentage by which the read-out fell short of the control. For orientation: Ki means a measure of affinity in units of concentration, obtained from inhibition or displacement. As a reminder, the Tmax is the time from dosing to the highest level. As usually defined, the IC50 is the concentration that inhibits the measured activity by half. Lower therefore signals higher potency.

Series [1] addresses Adenosine receptor A2a (Homo sapiens) (UniProt P29274). The series is described as follows: Displacement of [3H]-CGS 21680 from human recombinant adenosine A2A receptor at 10 uM after 120 mins by scintillation counting analysis relative to control. For orientation: In a radioligand displacement assay an active substance lowers the binding of a labelled ligand.
A short description of series [2]: Reduction in LPS/BzATP-induced IL-1beta release in icv dosed C57BL/6NCrl mouse frontal cortex assessed as minimal effective dose pretreated 1 hr before BzATP stimulus. It counts as functional. To be noted: read-out: MED. The procedure, abridged:
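Rats and mice with frontal cortex microdialysis probes and a lateral ventricle cannula received icv LPS (rat 3 μg/5 μL; mouse 0.1 μg/3 μL), and 1 h later oral compound in 20% HP-β-cyclodextrin. BzATP icv (rat 50 μg; mouse 5 μg) followed 1 h later.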

The next series addresses T1, Cytochrome P450 2B6 (Homo sapiens, UniProt P20813).
T1 sequence (P20813 whole entry): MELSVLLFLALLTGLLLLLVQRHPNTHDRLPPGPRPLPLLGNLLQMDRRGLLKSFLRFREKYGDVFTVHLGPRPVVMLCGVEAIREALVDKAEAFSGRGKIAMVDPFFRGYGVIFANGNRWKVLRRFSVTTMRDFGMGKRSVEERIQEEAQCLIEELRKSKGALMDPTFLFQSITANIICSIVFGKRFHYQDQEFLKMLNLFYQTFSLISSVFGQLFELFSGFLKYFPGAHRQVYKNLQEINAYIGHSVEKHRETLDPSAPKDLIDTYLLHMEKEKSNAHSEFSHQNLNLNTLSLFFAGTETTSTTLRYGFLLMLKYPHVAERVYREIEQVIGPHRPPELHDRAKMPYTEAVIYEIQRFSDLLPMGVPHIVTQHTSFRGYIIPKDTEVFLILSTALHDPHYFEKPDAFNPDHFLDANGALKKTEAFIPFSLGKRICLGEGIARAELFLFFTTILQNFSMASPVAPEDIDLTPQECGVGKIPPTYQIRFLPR
The series is described as follows: Inhibition of CYP2B6 (unknown origin) upto 25 uM. It counts as ADME.

Series [3] addresses T2, Cytochrome P450 2D6 (Homo sapiens, UniProt P10635). Nature of the series: Inhibition of CYP2D6 (unknown origin) upto 25 uM. It counts as ADME.
A further series deals with T3, P2X purinoceptor 7 (Mus musculus, UniProt Q9Z1M0).
T3 sequence (Q9Z1M0 whole entry): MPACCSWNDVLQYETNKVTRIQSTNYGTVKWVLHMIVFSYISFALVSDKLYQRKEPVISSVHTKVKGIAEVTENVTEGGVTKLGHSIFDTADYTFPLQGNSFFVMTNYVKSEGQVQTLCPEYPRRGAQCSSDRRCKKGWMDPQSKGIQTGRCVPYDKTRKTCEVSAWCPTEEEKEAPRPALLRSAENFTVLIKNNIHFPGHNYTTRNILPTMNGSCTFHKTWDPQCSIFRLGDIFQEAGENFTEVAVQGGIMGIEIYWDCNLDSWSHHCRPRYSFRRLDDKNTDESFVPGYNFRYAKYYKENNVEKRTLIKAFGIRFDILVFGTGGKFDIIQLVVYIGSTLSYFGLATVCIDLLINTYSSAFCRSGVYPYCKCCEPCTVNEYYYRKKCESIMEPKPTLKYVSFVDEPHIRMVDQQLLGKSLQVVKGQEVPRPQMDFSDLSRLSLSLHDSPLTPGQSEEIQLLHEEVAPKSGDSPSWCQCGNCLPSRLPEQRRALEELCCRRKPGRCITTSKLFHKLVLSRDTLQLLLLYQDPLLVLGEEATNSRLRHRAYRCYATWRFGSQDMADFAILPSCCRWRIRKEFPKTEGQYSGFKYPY
The series is described as follows: Displacement of [3H]-A-804598 from mouse P2X7 receptor expressed in HEK293 cell membrane by in vitro binding assay. It counts as cell membranes.

Series [4] addresses T2, Cytochrome P450 2D6. Nature of the series: Time dependent inhibition of CYP2D6 (unknown origin) upto 25 uM. It counts as ADME.
In series [5] the target is T4, Cytochrome P450 3A4 (Homo sapiens, UniProt P08684). Nature of the series: Time dependent inhibition of CYP3A4 (unknown origin) upto 25 uM. It counts as ADME.
T4 sequence (P08684 whole entry): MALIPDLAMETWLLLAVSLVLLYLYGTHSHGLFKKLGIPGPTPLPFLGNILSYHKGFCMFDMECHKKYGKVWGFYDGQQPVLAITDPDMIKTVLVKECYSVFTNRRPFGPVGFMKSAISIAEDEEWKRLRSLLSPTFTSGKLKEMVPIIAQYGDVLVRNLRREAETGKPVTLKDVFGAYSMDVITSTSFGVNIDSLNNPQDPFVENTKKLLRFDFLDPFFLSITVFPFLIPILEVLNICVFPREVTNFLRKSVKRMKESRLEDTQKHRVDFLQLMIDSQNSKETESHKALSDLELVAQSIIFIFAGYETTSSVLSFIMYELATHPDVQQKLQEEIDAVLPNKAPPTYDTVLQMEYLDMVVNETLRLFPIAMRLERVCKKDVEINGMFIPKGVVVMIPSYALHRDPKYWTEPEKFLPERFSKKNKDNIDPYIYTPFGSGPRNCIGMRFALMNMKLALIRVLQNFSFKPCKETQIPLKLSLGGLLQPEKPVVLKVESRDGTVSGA
Series [6] in a line: Inhibition of BzATP-induced current in rat primary microglia cells measured after repeated BzATP treatment at -60 mV at 30 nM by whole cell patch clamp assay relative to control. The series is classed as functional. An outline of the steps: (§1)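 Rat primary microglia were whole-cell patch-clamped at −60 mV (external pH 7.4 with 1.8 mM CaCl2; CsCl/EGTA internal pH 7.2). Currents came from 10 s applications of 300 μM BzATP, applied repeatedly. Compound was applied by gravity via capillary for 60 s, and inhibition was taken relative to the control response.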

Series [7] can be described thus: Tmax in male rat at 150 mg/kg, po after 7 days. It counts as ADME, organism-based. The settings on record: in vivo, time 7 day.
Another series deals with T5, Cytochrome P450 2C8 (Homo sapiens, UniProt P10632).
T5 sequence (P10632 whole entry): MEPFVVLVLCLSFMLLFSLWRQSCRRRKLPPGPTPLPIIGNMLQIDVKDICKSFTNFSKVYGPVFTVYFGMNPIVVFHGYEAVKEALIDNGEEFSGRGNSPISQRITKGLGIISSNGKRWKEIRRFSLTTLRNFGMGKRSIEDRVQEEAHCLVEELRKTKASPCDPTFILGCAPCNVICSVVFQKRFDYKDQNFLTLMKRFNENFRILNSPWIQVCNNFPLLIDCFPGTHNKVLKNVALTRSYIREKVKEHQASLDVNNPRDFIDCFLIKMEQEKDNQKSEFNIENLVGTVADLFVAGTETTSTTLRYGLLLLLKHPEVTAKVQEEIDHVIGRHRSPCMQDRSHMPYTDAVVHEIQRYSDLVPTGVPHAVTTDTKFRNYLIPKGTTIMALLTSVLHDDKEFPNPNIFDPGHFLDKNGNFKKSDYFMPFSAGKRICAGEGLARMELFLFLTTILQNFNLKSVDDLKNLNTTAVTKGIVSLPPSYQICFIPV
The series is described as follows: Time dependent inhibition of CYP2C8 (unknown origin) upto 25 uM. It counts as ADME.

Series [8] deals with T4, Cytochrome P450 3A4. The series is described as follows: Inhibition of CYP3A4 (unknown origin) upto 25 uM. It counts as ADME.
Another series has as its target Cytochrome P450 2C19 (Homo sapiens, UniProt P33261). The series is described as follows: Inhibition of CYP2C19 (unknown origin) upto 25 uM. It counts as ADME.
A short description of series [9]: Inhibition of BzATP-induced current in rat primary microglia cells measured after repeated BzATP treatment at -60 mV at 10 nM by whole cell patch clamp assay relative to control. It counts as functional. The procedure, abridged: as §1
In general terms: Patch clamp records ionic current or voltage across a cell membrane.

The nature of series [10]: Inhibition of BzATP-induced IL-1beta in mouse primary microglia cells primed with LPS measured after repeated BzATP treatment by microplate reader. It counts as functional, tissue-based. An outline of the steps:
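Cortical microglia from rat (P3 pups) or mouse were plated 1 day before assay and primed with 3 EU/mL LPS for 3.5 h. Compound was added for 30 min, then BzATP (1 mM) for 30 min at 37 °C. IL-1β was measured by MesoScale assay, normalised to BCA protein, and given as mean ± SD.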

T2 sequence (P10635 whole entry): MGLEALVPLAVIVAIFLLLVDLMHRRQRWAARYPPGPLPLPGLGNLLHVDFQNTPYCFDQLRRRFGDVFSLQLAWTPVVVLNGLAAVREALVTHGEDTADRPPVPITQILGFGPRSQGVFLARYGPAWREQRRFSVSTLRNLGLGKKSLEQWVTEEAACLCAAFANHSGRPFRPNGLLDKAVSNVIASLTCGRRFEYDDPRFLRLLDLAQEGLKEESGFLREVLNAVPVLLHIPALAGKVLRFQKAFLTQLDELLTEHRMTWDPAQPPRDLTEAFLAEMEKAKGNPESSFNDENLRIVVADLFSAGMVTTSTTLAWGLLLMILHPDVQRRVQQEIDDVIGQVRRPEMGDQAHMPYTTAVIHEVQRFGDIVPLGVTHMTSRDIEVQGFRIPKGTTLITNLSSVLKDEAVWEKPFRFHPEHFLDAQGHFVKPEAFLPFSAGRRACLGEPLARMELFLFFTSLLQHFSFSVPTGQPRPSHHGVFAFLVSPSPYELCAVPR
Sequence of Cytochrome P450 2C19 (P33261 whole entry): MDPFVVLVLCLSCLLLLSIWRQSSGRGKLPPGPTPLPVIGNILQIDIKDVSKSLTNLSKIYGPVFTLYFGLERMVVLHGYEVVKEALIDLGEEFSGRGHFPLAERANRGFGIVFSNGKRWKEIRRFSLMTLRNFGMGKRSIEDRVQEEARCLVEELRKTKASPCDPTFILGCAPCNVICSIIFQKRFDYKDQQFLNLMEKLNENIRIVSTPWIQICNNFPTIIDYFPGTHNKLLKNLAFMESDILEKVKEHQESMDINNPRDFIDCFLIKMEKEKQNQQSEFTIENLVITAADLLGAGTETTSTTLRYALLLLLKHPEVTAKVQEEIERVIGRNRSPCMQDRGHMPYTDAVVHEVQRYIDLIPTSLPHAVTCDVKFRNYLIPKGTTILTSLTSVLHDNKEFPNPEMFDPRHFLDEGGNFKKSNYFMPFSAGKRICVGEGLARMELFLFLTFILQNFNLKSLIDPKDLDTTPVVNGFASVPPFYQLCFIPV
Sequence of Adenosine receptor A2a (Homo sapiens) (P29274 whole entry): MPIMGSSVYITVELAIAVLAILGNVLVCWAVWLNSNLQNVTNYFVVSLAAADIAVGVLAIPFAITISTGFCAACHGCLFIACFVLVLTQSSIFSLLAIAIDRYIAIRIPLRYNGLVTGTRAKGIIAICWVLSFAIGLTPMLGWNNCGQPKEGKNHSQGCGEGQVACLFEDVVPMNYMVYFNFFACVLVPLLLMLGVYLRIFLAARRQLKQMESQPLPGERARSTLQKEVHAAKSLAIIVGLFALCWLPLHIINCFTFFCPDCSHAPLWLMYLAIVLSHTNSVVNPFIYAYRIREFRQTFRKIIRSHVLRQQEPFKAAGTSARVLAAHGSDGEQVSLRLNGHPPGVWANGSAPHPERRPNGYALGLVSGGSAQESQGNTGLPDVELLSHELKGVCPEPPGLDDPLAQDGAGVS

With `O=C(NC[C@H](c1ccc(Cl)cc1)N1CCOCC1)c1sc(-c2ncccn2)nc1C(F)(F)F`, the inhibition in series [1] worked out at 34%. For the same compound, the minimal effective dose in series [2] came out at 10 mg/kg. Further, the “inhibition (INH)” value against Cytochrome P450 2B6, at Cytochrome P450 2D6 [3], against Cytochrome P450 3A4 [8] and against Cytochrome P450 2C19 was “Not Active” throughout. The same compound showed a Ki at P2X purinoceptor 7 of 0.18 µM. Further, the TDI result at Cytochrome P450 2D6 [4], on Cytochrome P450 3A4 [5] and on Cytochrome P450 2C8 was “Not Active” each time. Also, the inhibition at 0.03 µM in series [6] amounted to 67%. The Tmax in series [7] is 4 h. At 0.01 µM the inhibition in series [9] was 31%. Moreover, half-maximal inhibition in series [10] (IC50) required 0.026 µM.
